Measurements taken from ChEMBL document CHEMBL4177603 (Bioorg Med Chem Lett, 2017).

Key:
[1] = Protein binding in dog plasma assessed as fraction unbound at 2 uM; assay type: ADME, cell-free, Canis lupus familiaris
[2] = molecular target: Substance-P receptor (Homo sapiens) (UniProt P25103); test: Agonist activity at human NK1 receptor expressed in U373MG cells assessed as increase in calcium flux at 10 uM by fluorimetric method relative to control; assay type: functional, cell-based
[3] = molecular target: Cannabinoid receptor 1 (Homo sapiens) (UniProt P21554); test: Displacement of [3H]CP 55940 from recombinant human CB1 receptor at 10 uM after 120 mins by scintillation counting method
[4] = Protein binding in rat plasma assessed as fraction unbound at 2 uM; assay type: ADME, cell-free
[5] = Clearance in dog blood at 0.3 mg/kg, iv via infusion for 0.5 hrs; assay type: ADME, organism-based, Canis lupus familiaris; conditions: whole blood
How it was run: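 Blood clearance was calculated from the measured plasma clearance and the measured blood:plasma ratio.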

[6] = molecular target: D(1A) dopamine receptor (Homo sapiens) (UniProt P21728); test: Agonist activity at recombinant human D1 receptor expressed in CHOK1 cells assessed as increase in cAMP accumulation at 10 uM after 30 mins by HTRF assay relative to control; assay type: functional, cell-based
[7] = Intrinsic clearance in rat liver microsomes; assay type: ADME, microsome; conditions: read-out: CLH
[8] = molecular target: GABA-A receptor; alpha-1/beta-2/gamma-2 (Homo sapiens) (UniProt P14867+P47870+P18507); test: Displacement of [3H]muscimol from recombinant human GABAalpha1beta2gamma2 at 10 uM measured after 120 mins by scintillation counting method; assay type: protein-complex assay
[9] = molecular target: T1, Alpha-1A adrenergic receptor (Homo sapiens) (UniProt P35348); test: Displacement of [3H]prazosin from recombinant human alpha1a receptor at 10 uM after 60 mins by scintillation counting method
T1 sequence (whole entry): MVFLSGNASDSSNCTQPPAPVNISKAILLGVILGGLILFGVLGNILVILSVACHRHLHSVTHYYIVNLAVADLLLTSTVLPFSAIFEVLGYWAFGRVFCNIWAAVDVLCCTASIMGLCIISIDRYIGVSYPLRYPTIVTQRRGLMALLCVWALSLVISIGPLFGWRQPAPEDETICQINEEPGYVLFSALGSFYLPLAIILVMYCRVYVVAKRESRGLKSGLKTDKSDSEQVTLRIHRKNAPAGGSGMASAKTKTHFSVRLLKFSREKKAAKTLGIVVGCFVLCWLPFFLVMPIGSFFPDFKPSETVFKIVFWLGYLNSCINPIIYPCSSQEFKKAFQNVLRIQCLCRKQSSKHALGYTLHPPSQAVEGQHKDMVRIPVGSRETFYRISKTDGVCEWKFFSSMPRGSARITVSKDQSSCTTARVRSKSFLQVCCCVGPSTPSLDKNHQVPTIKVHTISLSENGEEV

Homo sapiens [10] = organism: Homo sapiens; test: Inhibition of sodium channel site2 (unknown origin) at 10 uM by radioligand binding assay relative to control
Rattus norvegicus = organism: Rattus norvegicus; test: Displacement of [3H]GABA from rat brain GABA transporter at 10 uM after 30 mins by scintillation counting method
[11] = molecular target: Sodium channel protein type 1 subunit alpha (Homo sapiens, UniProt P35498); test: Inhibition of human Nav1.1 expressed in HEK cells by patch clamp electrophysiology method; assay type: cell-based
[12] = Intrinsic clearance in dog liver microsomes; assay type: ADME, Canis lupus familiaris, microsome; conditions: read-out: CLH
[13] = molecular target: Beta-2 adrenergic receptor (Homo sapiens) (UniProt P07550); test: Agonist activity at recombinant human beta2 receptor expressed in CHOK1 cells assessed as increase in cAMP accumulation at 10 uM after 30 mins by HTRF assay relative to control; assay type: functional, cell-based
[14] = molecular target: Mu-type opioid receptor (Homo sapiens) (UniProt P35372); test: Agonist activity at recombinant human MOR expressed in CHOK1 cells assessed as increase in cAMP accumulation at 10 uM measured after 10 mins by HTRF assay relative to control; assay type: functional, cell-based
Homo sapiens [15] = organism: Homo sapiens; test: Inhibition of GABA-A receptor benzodiazepine site (unknown origin) at 10 uM by radioligand binding assay relative to control
[16] = molecular target: Voltage-gated inwardly rectifying potassium channel KCNH2 (Homo sapiens, UniProt Q12809); test: Inhibition of human ERG by PatchXpress electrophysiology method
[17] = Protein binding in dog plasma assessed as fraction unbound; assay type: ADME, cell-free, Canis lupus familiaris
[18] = molecular target: Sodium channel protein type 8 subunit alpha (Rattus norvegicus, UniProt O88420); test: Inhibition of rat Nav1.6 expressed in HEK cells by patch clamp electrophysiology method; assay type: cell-based
[19] = molecular target: Proto-oncogene tyrosine-protein kinase Src (Homo sapiens) (UniProt P12931); test: Inhibition of recombinant human SRC at 10 uM using Ulight-Poly GAT[EAY(1:1:1)]n as substrate after 10 mins by LANCE assay
[20] = Clearance in dog plasma at 0.3 mg/kg, iv via infusion for 0.5 hrs; assay type: ADME, organism-based, Canis lupus familiaris
[21] = molecular target: Sodium channel protein type 2 subunit alpha (Homo sapiens, UniProt Q99250); test: Inhibition of human Nav1.2 expressed in HEK cells by patch clamp electrophysiology method; assay type: cell-based
[22] = molecular target: Delta-type opioid receptor (Homo sapiens) (UniProt P41143); test: Agonist activity at human DOR expressed in Chem1 cells assessed as increase in calcium flux at 10 uM by fluorimetric method relative to control; assay type: functional, cell-based
Homo sapiens [23] = organism: Homo sapiens; test: Inhibition of neuronal type nAChR (unknown origin) at 10 uM by radioligand binding assay relative to control
[24] = Volume of distribution at steady state in dog at 0.3 mg/kg, iv via infusion for 0.5 hrs; assay type: ADME, organism-based, Canis lupus familiaris; conditions: in vivo, read-out: Vdss
[25] = molecular target: Prostaglandin G/H synthase 2 (Homo sapiens, UniProt P35354); test: Inhibition of recombinant human COX2 using arachidonic acid as substrate measured after 5 mins by fluorescence assay
[26] = molecular target: Acetylcholinesterase (Homo sapiens) (UniProt P22303); test: Inhibition of recombinant human AChE at 10 uM using acetylthiocholine as substrate measured after 30 mins by spectrophotometric method relative to control
[27] = molecular target: Alpha-2B adrenergic receptor (Homo sapiens) (UniProt P18089); test: Agonist activity at recombinant human alpha2b receptor expressed in HEK293 cells assessed as increase in cAMP accumulation at 10 uM measured after 30 mins by HTRF assay relative to control; assay type: functional, cell-based
[28] = molecular target: 5-hydroxytryptamine receptor 2A (Homo sapiens) (UniProt P28223); test: Agonist activity at human 5-HT2A receptor expressed in HEK293 cells assessed as increase in IP1 accumulation at 10 uM measured after 30 mins by HTRF method relative to control; assay type: functional, cell-based
[29] = molecular target: Cannabinoid receptor 1 (Homo sapiens) (UniProt P21554); test: Antagonist activity at recombinant human CB1 receptor expressed in CHOK1 cells assessed as inhibition of CP 55940-induced cAMP accumulation at 10 uM after 20 mins by HTRF assay relative to control; assay type: functional, cell-based
[30] = molecular target: Sodium channel protein type 3 subunit alpha (Homo sapiens, UniProt Q9NY46); test: Inhibition of human Nav1.3 expressed in HEK cells by patch clamp electrophysiology method; assay type: cell-based
[31] = molecular target: Muscarinic acetylcholine receptor M3 (Homo sapiens) (UniProt P20309); test: Antagonist activity at human M3 receptor expressed in CHOK1 cells assessed as inhibition of acetylcholine-induced calcium flux at 10 uM by fluorimetric method relative to control; assay type: functional, cell-based

Sequence of Cannabinoid receptor 1 (Homo sapiens) (P21554 whole entry): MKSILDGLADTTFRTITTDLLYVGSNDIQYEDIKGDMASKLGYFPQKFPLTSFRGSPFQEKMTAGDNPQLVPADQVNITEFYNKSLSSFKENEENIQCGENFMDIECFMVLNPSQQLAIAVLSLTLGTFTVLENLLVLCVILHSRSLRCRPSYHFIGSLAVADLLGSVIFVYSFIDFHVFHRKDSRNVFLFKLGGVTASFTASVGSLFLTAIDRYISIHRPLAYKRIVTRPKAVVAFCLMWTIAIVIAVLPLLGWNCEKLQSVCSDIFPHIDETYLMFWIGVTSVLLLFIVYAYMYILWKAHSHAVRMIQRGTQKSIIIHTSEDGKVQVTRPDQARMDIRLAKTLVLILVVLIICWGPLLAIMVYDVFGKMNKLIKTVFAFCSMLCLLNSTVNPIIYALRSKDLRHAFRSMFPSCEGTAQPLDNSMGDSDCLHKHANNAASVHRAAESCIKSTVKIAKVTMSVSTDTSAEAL
Sequence of Beta-2 adrenergic receptor (Homo sapiens) (P07550 whole entry, looked up): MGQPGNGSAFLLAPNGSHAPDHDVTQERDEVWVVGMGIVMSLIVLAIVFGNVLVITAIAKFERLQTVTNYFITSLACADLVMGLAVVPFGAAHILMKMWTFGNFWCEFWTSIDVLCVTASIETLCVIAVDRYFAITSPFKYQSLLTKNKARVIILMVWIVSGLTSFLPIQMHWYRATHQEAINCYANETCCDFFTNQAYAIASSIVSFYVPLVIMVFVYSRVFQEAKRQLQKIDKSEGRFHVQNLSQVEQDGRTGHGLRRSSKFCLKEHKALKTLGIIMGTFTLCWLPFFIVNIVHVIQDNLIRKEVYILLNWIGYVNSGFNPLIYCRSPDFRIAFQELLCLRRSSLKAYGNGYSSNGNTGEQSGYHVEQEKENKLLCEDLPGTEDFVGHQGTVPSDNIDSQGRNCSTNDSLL
Sequence of Proto-oncogene tyrosine-protein kinase Src (Homo sapiens) (P12931 2-536 limits assumed): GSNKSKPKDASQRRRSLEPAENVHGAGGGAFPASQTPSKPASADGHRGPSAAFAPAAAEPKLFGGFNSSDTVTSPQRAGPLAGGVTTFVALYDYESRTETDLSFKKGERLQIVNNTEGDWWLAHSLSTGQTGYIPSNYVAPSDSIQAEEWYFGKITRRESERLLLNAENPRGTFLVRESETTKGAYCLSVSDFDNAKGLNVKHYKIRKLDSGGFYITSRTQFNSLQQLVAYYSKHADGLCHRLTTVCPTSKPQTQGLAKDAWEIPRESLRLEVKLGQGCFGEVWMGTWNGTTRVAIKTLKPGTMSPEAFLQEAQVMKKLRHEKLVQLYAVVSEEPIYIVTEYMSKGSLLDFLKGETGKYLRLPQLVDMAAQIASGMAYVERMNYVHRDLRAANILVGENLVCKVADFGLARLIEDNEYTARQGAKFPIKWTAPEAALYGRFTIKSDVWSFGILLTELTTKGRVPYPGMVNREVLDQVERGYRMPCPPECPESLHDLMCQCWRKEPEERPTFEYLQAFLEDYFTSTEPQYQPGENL
Sequence of D(1A) dopamine receptor (Homo sapiens) (P21728 whole entry): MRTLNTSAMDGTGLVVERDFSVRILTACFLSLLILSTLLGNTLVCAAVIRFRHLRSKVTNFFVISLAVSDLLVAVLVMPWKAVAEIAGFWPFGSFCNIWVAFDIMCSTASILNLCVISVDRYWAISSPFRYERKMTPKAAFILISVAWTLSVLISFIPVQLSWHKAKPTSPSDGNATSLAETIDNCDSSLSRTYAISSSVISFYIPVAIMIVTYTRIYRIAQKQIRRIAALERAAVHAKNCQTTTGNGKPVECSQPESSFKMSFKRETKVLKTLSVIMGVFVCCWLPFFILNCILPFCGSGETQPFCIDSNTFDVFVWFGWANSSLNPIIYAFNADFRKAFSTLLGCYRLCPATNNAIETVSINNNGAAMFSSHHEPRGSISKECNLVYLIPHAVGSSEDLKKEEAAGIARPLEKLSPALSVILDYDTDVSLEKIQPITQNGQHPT
Sequence of Voltage-gated inwardly rectifying potassium channel KCNH2 (Q12809 whole entry): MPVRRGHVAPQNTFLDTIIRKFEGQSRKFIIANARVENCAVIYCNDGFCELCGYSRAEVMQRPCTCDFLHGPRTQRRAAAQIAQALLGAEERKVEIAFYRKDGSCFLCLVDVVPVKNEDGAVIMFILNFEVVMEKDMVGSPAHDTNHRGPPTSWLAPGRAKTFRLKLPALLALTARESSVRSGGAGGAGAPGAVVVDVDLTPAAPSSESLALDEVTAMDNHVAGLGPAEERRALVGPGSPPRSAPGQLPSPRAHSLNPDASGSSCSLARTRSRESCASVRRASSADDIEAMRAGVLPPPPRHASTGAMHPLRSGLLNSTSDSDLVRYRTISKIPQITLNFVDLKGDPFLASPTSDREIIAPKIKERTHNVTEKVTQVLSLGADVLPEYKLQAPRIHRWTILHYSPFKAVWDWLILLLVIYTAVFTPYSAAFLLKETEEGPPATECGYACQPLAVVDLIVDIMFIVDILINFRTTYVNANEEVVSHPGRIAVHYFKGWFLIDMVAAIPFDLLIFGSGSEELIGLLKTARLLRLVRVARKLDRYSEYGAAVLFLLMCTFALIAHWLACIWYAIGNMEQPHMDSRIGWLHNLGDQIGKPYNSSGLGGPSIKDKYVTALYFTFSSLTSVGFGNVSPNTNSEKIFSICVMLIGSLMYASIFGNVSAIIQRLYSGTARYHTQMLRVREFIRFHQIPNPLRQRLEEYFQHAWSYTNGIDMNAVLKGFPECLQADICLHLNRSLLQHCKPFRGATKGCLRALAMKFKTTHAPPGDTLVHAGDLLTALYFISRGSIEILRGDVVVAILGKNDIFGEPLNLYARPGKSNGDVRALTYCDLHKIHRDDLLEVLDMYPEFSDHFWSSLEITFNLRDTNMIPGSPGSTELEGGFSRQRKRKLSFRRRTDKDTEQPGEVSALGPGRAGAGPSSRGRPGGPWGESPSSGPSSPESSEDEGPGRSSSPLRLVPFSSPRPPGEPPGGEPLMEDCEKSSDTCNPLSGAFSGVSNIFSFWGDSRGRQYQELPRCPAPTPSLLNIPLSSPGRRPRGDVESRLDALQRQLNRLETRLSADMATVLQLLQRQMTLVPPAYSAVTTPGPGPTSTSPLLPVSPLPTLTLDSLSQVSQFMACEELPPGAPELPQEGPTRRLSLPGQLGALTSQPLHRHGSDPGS
Sequence of Acetylcholinesterase (Homo sapiens) (P22303 whole entry): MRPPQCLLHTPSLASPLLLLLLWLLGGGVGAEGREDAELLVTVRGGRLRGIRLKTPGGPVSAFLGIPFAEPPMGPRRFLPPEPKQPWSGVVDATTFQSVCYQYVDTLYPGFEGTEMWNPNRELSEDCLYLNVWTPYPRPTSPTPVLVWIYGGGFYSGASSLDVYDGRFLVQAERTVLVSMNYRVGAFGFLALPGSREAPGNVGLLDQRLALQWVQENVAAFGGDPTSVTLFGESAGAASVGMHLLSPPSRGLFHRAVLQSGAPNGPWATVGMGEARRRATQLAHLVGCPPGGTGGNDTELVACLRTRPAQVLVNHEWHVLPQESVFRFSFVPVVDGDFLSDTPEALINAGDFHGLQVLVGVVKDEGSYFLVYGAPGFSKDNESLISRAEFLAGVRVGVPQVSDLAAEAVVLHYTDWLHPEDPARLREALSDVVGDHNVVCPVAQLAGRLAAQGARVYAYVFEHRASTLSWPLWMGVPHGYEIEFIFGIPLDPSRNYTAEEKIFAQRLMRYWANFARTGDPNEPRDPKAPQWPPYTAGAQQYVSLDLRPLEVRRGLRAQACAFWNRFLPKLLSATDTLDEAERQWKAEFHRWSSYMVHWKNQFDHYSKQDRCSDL
Sequence of 5-hydroxytryptamine receptor 2A (Homo sapiens) (P28223 whole entry): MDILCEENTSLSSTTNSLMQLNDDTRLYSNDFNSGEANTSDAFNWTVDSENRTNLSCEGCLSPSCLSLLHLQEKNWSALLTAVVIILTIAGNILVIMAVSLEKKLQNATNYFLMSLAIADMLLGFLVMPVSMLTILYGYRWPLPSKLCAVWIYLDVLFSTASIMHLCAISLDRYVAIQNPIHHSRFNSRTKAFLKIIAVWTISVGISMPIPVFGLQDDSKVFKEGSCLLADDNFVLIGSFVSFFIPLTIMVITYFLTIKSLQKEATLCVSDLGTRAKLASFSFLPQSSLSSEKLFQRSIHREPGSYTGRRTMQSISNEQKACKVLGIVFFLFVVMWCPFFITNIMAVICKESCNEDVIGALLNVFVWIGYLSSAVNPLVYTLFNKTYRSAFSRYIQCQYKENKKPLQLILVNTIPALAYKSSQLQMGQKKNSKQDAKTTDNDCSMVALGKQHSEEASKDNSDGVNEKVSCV
Sequence of Alpha-2B adrenergic receptor (Homo sapiens) (P18089 whole entry): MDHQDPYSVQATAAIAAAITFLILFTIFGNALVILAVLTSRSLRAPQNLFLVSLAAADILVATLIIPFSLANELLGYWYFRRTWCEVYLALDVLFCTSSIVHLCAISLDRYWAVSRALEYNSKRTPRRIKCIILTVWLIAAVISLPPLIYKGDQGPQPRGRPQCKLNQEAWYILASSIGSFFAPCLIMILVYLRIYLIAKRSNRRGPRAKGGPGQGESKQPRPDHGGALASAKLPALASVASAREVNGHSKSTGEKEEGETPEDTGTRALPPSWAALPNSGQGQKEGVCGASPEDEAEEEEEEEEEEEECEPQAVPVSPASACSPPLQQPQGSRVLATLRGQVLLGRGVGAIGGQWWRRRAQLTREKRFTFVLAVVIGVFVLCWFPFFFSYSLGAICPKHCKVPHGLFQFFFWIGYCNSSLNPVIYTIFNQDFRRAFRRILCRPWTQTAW
Sequence of Substance-P receptor (Homo sapiens) (P25103 whole entry): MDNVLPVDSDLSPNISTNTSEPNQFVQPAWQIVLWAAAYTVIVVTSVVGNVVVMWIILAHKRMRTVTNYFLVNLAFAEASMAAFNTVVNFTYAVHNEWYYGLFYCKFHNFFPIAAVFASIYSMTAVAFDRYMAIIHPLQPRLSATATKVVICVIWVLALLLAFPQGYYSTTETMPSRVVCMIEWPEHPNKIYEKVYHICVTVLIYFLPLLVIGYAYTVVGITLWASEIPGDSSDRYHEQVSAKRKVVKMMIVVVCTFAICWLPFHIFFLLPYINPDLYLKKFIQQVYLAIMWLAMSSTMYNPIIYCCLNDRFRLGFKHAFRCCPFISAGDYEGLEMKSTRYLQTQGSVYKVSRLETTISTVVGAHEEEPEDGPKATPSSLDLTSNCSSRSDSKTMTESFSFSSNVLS

Molecule N#Cc1cc(S(=O)(=O)Nc2ncns2)ccc1Oc1ccc(-c2cccc(C(F)(F)F)c2)cc1-c1ccnc(CNCCC2CCNCC2)c1 has a fraction unbound at 2 µM [1] of 0.003, an Activity [2] of 0% and an inhibition [3] of 21%. The fraction unbound at 2 µM [4] was 0.002, the clearance [5] was 39.8 mL/min/kg and the Activity [6] was 6%. The microsomal CLint [7] was less than 14.1 µL/min/mg, the inhibition [8] was 0% and the inhibition [9] was -4%. The inhibition (Homo sapiens [10]) was 92%, the inhibition (Rattus norvegicus) was 5% and the IC50 [11] was 309 to 314 nM. It also gave a microsomal CLint [12] of less than 18.1 µL/min/mg, an Activity [13] of 1% and an Activity [14] of 21%. For the same molecule, the inhibition (Homo sapiens [15]) was 35%, the IC50 [16] was greater than 25200 nM and the fraction unbound [17] was 0.00374. For the same molecule, the IC50 [18] was 5.01 nM, the inhibition [19] was 9% and the clearance [20] was 17.8 mL/min/kg. The IC50 [21] was 2.52 to 3 nM, the Activity [22] was -49% and the inhibition (Homo sapiens [23]) was 34%. It also gave a Vd [24] of 0.46 L/kg, an IC50 [25] of 3650 nM and an inhibition [26] of 15%. The Activity [27] was -2%, the Activity [28] was -1% and the inhibition [29] was 11%. The IC50 [30] was 6440 to 11500 nM and the inhibition [31] was 29%.
